CHT PAM: allosteric activators of human choline transporter CHT; Q9GZV3; AID 488977; 310,000 compounds, 0.49% hits; B-score at 10 µM; CHT-expressing cells, membrane potential dye, choline EC20; stronger effect = higher value; LV-AA mutant CHT in HEK293 cells;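 active means initial fluorescence not abnormally high and integrated response B-score, plate-corrected, over 3 SD above library mean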
Lipid droplet: hepatic lipid droplet formation modulation | AML12 mouse hepatocytes, oleate lipid droplets, BODIPY imaging | inhibition, % at 6.5 µM | AID 1656 | 240,000 compounds, 0.4% hits;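 active means lipid droplet intensity inhibited by at least 50%, with more than 500 cells counted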
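Test system: AML12 hepatocytes (mouse); reagent: oleate loading, 100 µM; dosing: one dose, 6.5 µM compound; incubation: overnight exposure; signal: fluorescence imaging, 20x objective, two fields per well; read-out basis: % inhibition of corrected integrated BODIPY droplet signal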
HSF1 inh: HSF1 inhibition | activity change, negative = inhibition, % at 7.5 µM (by protocol) | NIH3T3-HGL HSE-luciferase, MG132-induced, luminescence 8 h; stronger effect = lower value | AID 2098 | 300,000 compounds, 0.77% hits;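 active means more than half of replicate wells show activity change below -50%, luminescence cut by over half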;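 further: luciferase reports HSF-1 transcriptional activity via heat shock element; 0% = median of DMSO wells and -100% = zero luminescence signal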
HSF-1 act: increases HSF-1 driven luciferase reporter signal. NIH3T3-HGL HSF-1 luciferase reporter, MG132, 8 h; 100% = twice DMSO control signal. activation, % at 9 µM. 300,000 compounds, 1.7% hits;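 active means mean replicate activation of at least 50% with a set share of replicates each reaching 50%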;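 further: 0% = median of the neutral control wells and 100% = twice that signal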
CHT block: human CHT choline transport inhibition; Q9GZV3; CHT-expressing cells, membrane potential dye, choline response; stronger effect = lower value; B-score at 10 µM; 310,000 compounds, 0.86% hits; AID 488975;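 active means B-score over 3 SD under the library average, and starting fluorescence ratio not unusually high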;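 further: choline stimulus applied at its EC90 after an EC20 pre-addition; B-score computed on integrated fluorescence ratio after choline addition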
PHOSPHO1 block: blocks human PHOSPHO1 phosphatase activity; inhibition, % at 13.3 µM; 290,000 compounds, 1.1% hits; recombinant PHOSPHO1, absorbance phosphatase assay; in the data active means inhibition above about 60%
Target sequence (Q8TCT1 whole entry, looked up): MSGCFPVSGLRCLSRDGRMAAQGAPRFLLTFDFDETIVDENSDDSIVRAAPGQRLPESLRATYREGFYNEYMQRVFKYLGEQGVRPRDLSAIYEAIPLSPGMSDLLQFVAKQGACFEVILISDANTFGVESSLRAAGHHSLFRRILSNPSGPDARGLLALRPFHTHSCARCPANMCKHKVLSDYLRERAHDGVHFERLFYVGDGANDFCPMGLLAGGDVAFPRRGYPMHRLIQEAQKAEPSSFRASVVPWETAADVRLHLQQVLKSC
CHT block conf: human CHT inhibition, confirmatory screen; shares compounds with CHT block; CHT-expressing cells, choline membrane potential dye; LV-to-AA substituted CHT, HEK293 cells; CHT activity remaining % of control (stronger effect = lower value), % at 10 µM; 2,400 compounds, 70% hits;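 active means choline transporter activity left, mean of duplicates at 10 µM, below buffer-only control mean minus 3 SD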;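 further: depolarization triggered by choline at its EC90 following an EC20 pre-addition; 0% = hemicholinium-3 full block and 100% = buffer-only control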
HEK293 MPD ctr: CHT inhibitor counter-screen hit in parental HEK293 cells | membrane potential ratio readout (active if shifted either direction beyond buffer ±3SD; no single direction) at 10 µM | shares compounds with CHT block | membrane potential dye, choline response; active = decrease or increase beyond buffer ±3SD | AID 493222 | 2,400 compounds, 4% hits;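 further: parental cells lack the transporter so any hit is non-specific; ratio is peak minus trough fluorescence over baseline after EC90 choline challenge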
The depositor's hits bear a star; i = inactive; x = no result given. Most compounds without a hit are left out; they make up all but 4.9% or so of the library.

SMILES	CHT PAM	Lipid droplet	HSF1 inh	HSF-1 act	CHT block	PHOSPHO1 block	CHT block conf	HEK293 MPD ctr
S=c1nccc(-c2ccc(Cl)cc2)[nH]1	i	-13	6	4	i	-93	x	x
CCOC(=O)c1cc(NC(=O)CNCC(c2ccccc2)N(C)C)cc(C(=O)OCC)c1 (configuration not stated)	i	x	0	1	-6.8*	31	33%*	2.2*
Cc1no[n+]([O-])c1COc1ccccc1/C=N/n1nnnc1N	i	-33	-11	-1	i	1	x	x
Cc1ccc(-c2csc3ncnc(N4CCN(C)CC4)c23)cc1C	i	0	-11	-20	-11*	13	48%*	i
COc1cc(/C=N\NC(=O)CN2CCOCC2)ccc1OCC(=O)Nc1ccc(C)c(C)c1	i	x	7	32	i	7	x	x
CN(C)C(CNC(=O)c1ccc(Br)cc1)c1ccco1 (configuration not stated)	i	3	-7	21	i	16	x	x
COc1cc(OC)c(OC)cc1CNCCNC(=O)c1ccco1	i	0	8	47	i	43	x	x
Cc1ccc(C)c(N(C(=O)c2csnn2)C(C(=O)NC2CCCC2)c2ccncc2)c1 (configuration not stated)	i	-19	-3	9	i	26	x	x
O=C(CSc1cn(CCNC(=O)c2ccccc2)c2ccccc12)NCc1ccco1	i	x	2	9	i	38	x	x
CC1(C)CCCN(C(=O)c2ccc3c(c2NCCO)C(=O)c2ccccc2C3=O)C1	i	98*	11	10	-7.2*	-3	42%*	2.6*
CCSc1nsc(NC(=O)Nc2cccc(F)c2)n1	i	-28	-10	3	i	25	x	x
CCOC(=O)Nc1ccc(C(=O)NCC2CCCO2)cc1 (configuration not stated)	i	x	-2	1	i	-30	x	x
O=C(NC1CCCCCCC1)c1ccc(CNc2c(N3CCOCC3)c(=O)c2=O)cc1	i	-5	-9	10	-9.4*	-14	13%*	i
COc1ccc(COC(=O)C2=C(C)NC(=O)NC2c2cccc(Br)c2)cc1 (configuration not stated)	i	-1	5	22	i	20	x	x
COCCN1C(=O)N[C@@H](CCc2ccccc2)[C@@H](C(=O)OC)[C@H]1C	i	x	5	14	i	x	x	x
O=C(CN1C(=O)c2ccc([N+](=O)[O-])cc2C1=O)NCc1ccc(C(=O)O)cc1	i	-3	-11	-4	i	19	x	x
O=C(Nc1nc2ccc(S(=O)(=O)N3CCCCC3)cc2s1)c1cccnc1	i	-7	x	x	-5.5*	26	49%*	i
c1ccc(CCc2nn3c(C4COc5ccccc5O4)nnc3s2)cc1 (configuration not stated)	i	-23	0	0	i	42	x	x
COc1ccc(C(=O)CSC#N)cc1OC	i	-30	5	4	i	56	x	x
CC(=O)c1cccc(NC(=O)CCC2CCCC2)c1	i	x	9	12	i	23	x	x
CCNc1nc(SCC(N)=O)nc2sc3c(c12)CCN(C)C3	x	8	-4	0	x	-8	x	x
Cc1nn(C)c(C)c1CN(C)S(=O)(=O)c1ccc2ccccc2c1	i	-26	x	x	-5.1*	-14	51%*	i
Cc1noc(NS(=O)(=O)c2ccc(NC(=O)c3cnc4scc(C)n4c3=O)cc2)c1C	i	24	-5	-5	i	16	x	x
CCOC(=O)N1CCC(NC(=O)C2CCCN(Cc3nc(-c4cccc(Cl)c4)oc3C)C2)CC1 (configuration not stated)	i	x	-2	-7	-6.4*	13	51%*	i
O=S(=O)(c1ccccc1F)N1CCN(CCc2ccccc2)CC1	i	-4	-2	-4	-6.8*	19	48%*	i
SMILES	CHT PAM	Lipid droplet	HSF1 inh	HSF-1 act	CHT block	PHOSPHO1 block	CHT block conf	HEK293 MPD ctr
O=[N+]([O-])c1ccc(Nc2ccc(F)cc2)nc1	i	5	-2	20	i	-28	x	x
O=C(C1CCCN(c2ncnc3c2nc2n3CCCCC2)C1)N1CCN(c2ccccc2)CC1 (configuration not stated)	i	-21	22	43	-6.4*	-1	15%*	i
CCOc1cc(/C=N/NC(=O)CN2CCCCC2)ccc1OCc1cccc(Cl)c1	i	1	5	6	-6.6*	-1	49%*	i
COc1ccc(NC(=O)/C=C/c2ccc3c(c2)OCO3)cc1	i	3	18	40	i	23	x	x
Cc1cc(C)c(Cn2c3ccccc3c3cnn(CC(=O)NCCN4CCOCC4)c(=O)c32)c(C)c1	i	-7	15	-3	-12*	34	15%*	i
COc1ccc(C(C(=O)NC2CCCCC2)N(CC2CCCO2)C(=O)C2COc3ccccc3O2)cc1OC (configuration not stated)	i	x	1	2	-5.9*	-12	i	i
O=C(CN1CCC(NC(=O)c2ccccc2F)CC1)Nc1ccc2c(c1)OCCO2	i	-14	5	2	-5*	28	i	i
Cc1ccc(-c2nc(S(=O)(=O)c3ccc(C)cc3)c(SCC(=O)NCC3CCCO3)o2)cc1 (configuration not stated)	i	-3	13	17	i	22	x	x
COc1ccc(-c2nc(C#N)c(N3CCCCCC3)o2)cc1	i	-12	1	-2	i	22	x	x
Cc1nnc(SCc2cc(=O)oc3ccc4ccccc4c23)n1Cc1ccccc1	i	-54	8	10	i	-12	x	x
Clc1c(-c2nnc3n2CCCCC3)sc2ccccc12	i	x	-15	-19	-5.3*	-5	36%*	-8.5*
O=C(N/N=C/c1cccnc1)c1ccc(CN2c3cccc4cccc(c34)S2(=O)=O)cc1	i	-3	-10	7	-5*	42	i	i
Cn1c(SCC(=O)N2CCc3ccccc3C2)nnc1-c1ccncc1	i	-50	2	11	i	-2	x	x
C=C[C@@]1(C)CC(=O)[C@]2(O)[C@@]3(C)[C@@H](O)CCC(C)(C)[C@@H]3[C@H](OC(C)=O)[C@H](O)[C@@]2(C)O1	i	x	0	4	-8.1*	x	37%*	i
O=C(CSc1nc2cc(S(=O)(=O)N3CCOCC3)ccc2o1)Nc1c(F)cccc1F	i	4	3	-1	i	-164	x	x
